# NOD2-RIPK2 inh: NOD2-RIPK2 binding disruptors in cells, primary screen, fluorescence, CHO cells, BLA complementation. actives 0.38% (n = 360,000). inhibition, % at 4.98 µM. AID 624267, 2012. CCF4 ratio. Receptor-interacting serine/threonine-protein kinase 2 (Homo sapiens), O43353; in the data active means inhibition above about 21%;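 further: 0% = vehicle only and 100% = reference blocker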
# TLR4 MyD88 comp: inhibitors of TLR4-MyD88 association in cells, primary screen, cell-based, HeLa CL3-4, BLA complementation, FRET ratio; Toll-like receptor 4 (Homo sapiens) + Myeloid differentiation primary response protein …; HeLa CL3-4 TLR4/MyD88 BLA complementation; inhibition, % at 8.4 µM; actives 0.18% (n = 200,000); in the data active means inhibition above about 25%;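 further: 0% = vehicle and 100% = reference inhibitor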
# TLR9-MyD88 inh: inhibitors of TLR9-MyD88 association in cells, primary screen, cell-based, CHO, BLA complementation, fluorescence; actives 0.21% (n = 340,000); CCF4 FRET ratio; inhibition, % at 4.98 µM; Toll-like receptor 9 (Homo sapiens) + Myeloid differentiation primary response protein …; AID 504734, 2011;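 active means inhibition above the mean over all tested compounds plus 3 SD, cut at about 21% in these data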;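 further: 0% = DMSO only wells and 100% = clavulanate BLA inhibitor control wells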
# NTR1 ag: agonists of human NTR1, primary screen, imaging, U2OS cells, beta-arrestin-GFP, high content; Neurotensin receptor type 1 (Homo sapiens), P30989; NTR1-U2OS beta-arrestin-GFP spot imaging, agonist mode; activation, % at 20 µM; actives 0.17% (n = 330,000);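 active means activation at or above 40% of the spot to cytoplasm intensity ratio, with at least 20 cells analyzed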;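 further: 0% = DMSO without peptide and 100% = 100 nM NTR1 peptide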
# MC4R antag cAMP: MC4R antagonists of cAMP signaling, primary screen, cell-based, TR-FRET, antagonist arm of biased-ligand search | Melanocortin receptor 4 (Homo sapiens), P32245 | MC4R-expressing cells, MTII-stimulated cAMP, LANCE TR-FRET | inhibition, % at 6.5 µM | actives 0.48% (n = 360,000);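 active means inhibition above its plate's cutoff, the mean of tested wells on that plate plus 3 SD, cut at about 29% in these data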;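 further: 0% = Melanotan II alone and 100% = Melanotan II plus saturating MCL0020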
# Target sequence (P32245 whole entry, looked up): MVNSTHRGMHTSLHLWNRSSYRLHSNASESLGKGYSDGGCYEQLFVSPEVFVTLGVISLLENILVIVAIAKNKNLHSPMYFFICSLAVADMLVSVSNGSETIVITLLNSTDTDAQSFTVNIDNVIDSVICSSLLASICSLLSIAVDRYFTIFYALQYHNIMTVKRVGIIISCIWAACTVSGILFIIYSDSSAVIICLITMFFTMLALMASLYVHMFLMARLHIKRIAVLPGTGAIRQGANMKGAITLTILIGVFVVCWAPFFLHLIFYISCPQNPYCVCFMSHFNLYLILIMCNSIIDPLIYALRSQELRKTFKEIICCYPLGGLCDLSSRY
#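 System: U2OS-MC4R stable cell line; Technique: Eu-cAMP/anti-cAMP TR-FRET, emission 671 nm; Repeats: single well per compound; Also added: Melanotan II; Dosing: one concentration, 6.5 µM nominal; Schedule: 30-min compound, 1-h challenge, 1-h detection, room temperature.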
# MC4R ag barr: MC4R agonists recruiting beta-arrestin, primary screen, cell-based, luminescence, agonist arm of biased-ligand search. activation, % at 8.9 µM. AID 540308, 2011. U2OS MC4R beta-arrestin complementation; percent of melanotan II response, DMSO zero. Melanocortin receptor 4 (Homo sapiens), P32245. actives 0.98% (n = 360,000);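 active means activation above a per-plate cutoff, the mean activation of sample wells on that plate plus 3 SD, cut at about 8% in these data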
# MC4R barr ag: MC4R beta-arrestin agonists, retest, confirmation, cell-based, luminescence, U2OS | shares compounds with MC4R ag barr | actives 31% (n = 2,400) | activation, % at 8.9 µM | U2OS MC4R beta-arrestin recruitment; scaled DMSO 0%, Melanotan II 100%;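 active means mean activation across replicates above the hit cutoff set in the earlier primary screen, cut at about 8% in these data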
# MOR DOR agonist: agonists of MOR-DOR heterodimerization, counter-screen for MC4R biased agonist project, cell-based, luminescence; actives 5.8% (n = 2,400); shares compounds with MC4R ag barr; U2OS PathHunter beta-arrestin, beta-gal luminescence; percent of deltorphin B response, DMSO zero; activation, % at 9.2 µM;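 active means mean activation across replicates exceeds the hit threshold derived in the earlier primary screen, cut at about 18% in these data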;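 further: 100% = deltorphin B at 0.9 µM final and 0% = DMSO alone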
# Active calls of the source: *; x = no result given. Compounds with a hit are over-represented: about 1.9% of the library has one in this group of screens.
SMILES,NOD2-RIPK2 inh,TLR4 MyD88 comp,TLR9-MyD88 inh,NTR1 ag,MC4R antag cAMP,MC4R ag barr,MC4R barr ag,MOR DOR agonist
CCCCCCn1ccc(=N)cc1,2.1,-3.4,9.0,5.6,3.0,-1.0,x,x
Cc1cc2cc(C)c(NCCNC(=O)c3ccccc3)nc2cc1C,5.7,9.3,-10.9,3.7,1.7,-0.9,x,x
S=c1[nH]nc(COc2ccc(Cl)cc2)n1C1CCCCC1,-0.4,3.5,5.6,4.6,3.6,10.6*,1.4,6.8
Cc1ccc(C(O)c2ncc(-c3cccc(C(F)(F)F)c3)[nH]2)cc1 (stereo not drawn),-1.8,x,x,x,-0.6,0.0,x,x
COc1ccc(CCNC(=O)COc2ccc(-c3ccc(C#N)cc3)cc2)cc1,2.4,-2.7,-7.3,-1.0,0.6,18.7*,7.9,27.8*
COc1ccccc1OCC(=O)Nc1ccc(NC(=O)COc2ccccc2OC)cc1,-1.4,x,-7.0,2.5,-1.8,18.4*,23.2*,17.1
O=C(CSc1ncnc2nc[nH]c12)Nc1nnc(SCc2ccc(Cl)c(Cl)c2)s1,0.4,1.6,3.4,-1.2,14.5,16.2*,5.8,2.2
Cc1ccc(NC(=O)CN(C)C(=O)C2CCC2)cc1,-13.4,x,3.4,x,16.1,4.0,x,x
CN1C(=S)N(c2ccccc2)C(=O)/C1=C/c1cccs1,-2.4,-7.8,1.9,11.9,-4.2,16.5*,7.7,1.6
COc1ccc([N+](=O)[O-])cc1N(CC(=O)N(C)C)S(C)(=O)=O,-3.0,-6.2,-10.6,0.3,28.1,-1.9,x,x
COc1ccc(C(CCNCc2ccc(OC(C)C)cc2)c2ccccc2OC)cc1 (stereo not drawn),11.0,x,6.0,25.3,9.4,12.6*,15.1*,25.4*
Cc1cc(Cl)ccc1OC(C)C(=O)NCCc1ccc2c(c1)OCCO2 (stereo not drawn),8.9,7.8,5.8,1.9,14.1,0.6,x,x
C#CCn1c(=NC(=O)c2cccs2)sc2cccc(OCC)c21,-10.0,-11.6,5.9,6.8,19.4,23.9*,3.6,2.2
Cc1ccc(N2CC(C(=O)Nc3ccc(S(=O)(=O)N4CCOCC4)cc3)CC2=O)cc1 (stereo not drawn),-4.3,1.2,5.2,0.3,10.4,-0.8,x,x
N#C/C(=C\c1cn(CCOc2ccccc2)c2ccccc12)C(=O)NCc1ccco1,6.4,0.6,-7.4,9.8,19.8,21.4*,34.8*,8.9
Cc1ccccc1OCCn1cc(/C=C(\C#N)C(=O)NCc2ccco2)c2ccccc21,-2.8,-4.9,-4.7,3.0,4.2,25.6*,12.0*,6.0
O=c1[nH]c(CN(CCc2ccccc2)S(=O)(=O)c2ccc(Cl)cc2)nc2ccccc12,5.5,3.1,-11.0,23.9,1.9,22.7*,4.9,8.2
Cc1ccc(NC(=O)C(C)OC(=O)CCC2CCCCC2)cc1 (stereo not drawn),-2.4,x,-6.4,0.5,7.0,10.5*,3.1,5.6
O=C(Cc1ccc(Cl)cc1)Nc1ccc(-c2nnc(-c3ccco3)o2)cc1,-1.9,11.0,-4.3,0.7,-2.4,12.4*,13.1*,9.9
COc1ccc(/C=C2/N=C(SCC(=O)Nc3cc(C)on3)N(c3ccccc3)C2=O)cc1,3.6,-9.6,10.3,x,-7.2,10.5*,4.5,4.6
